# Compounds with a hit are over-represented: about 9.2% of the library has one in this group of screens.
# PTEN del growth: growth suppressors of cells with PTEN tumor suppressor deletion; HCT116 PTEN-null viability, CellTiter-Glo, 60 h; stronger effect = lower value; viability, % at 10 µM; 140,000 compounds, 1.2% hits; AID 827;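 active means viability at or below a set limit, 4 SD under the median of all tested compounds, cut at about 3.7% in these data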;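 further: PTEN knockout HCT116 line with beta catenin targeted HCT116 as companion control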
# Dynein transport: blocks dynein driven cargo transport along microtubules; 3617.4 mouse cells, GR-EGFP nuclear translocation imaging; test concentration mostly 20 µM; stimulated with dexamethasone, 1 µM; stronger effect = lower value; z-score, hits read low; 220,000 compounds, 0.47% hits; AID 1381;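 active means plate z-score of nuclear minus cytoplasmic receptor signal below a set negative limit, without overly bright fluorescence or cell loss, cut at about -3.5 in these data, passing the limit was not always enough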;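 further: z-score of nuclear minus cytoplasmic ring GR-EGFP intensity difference per well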
#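 Buffer or medium: tet-free, stripped-serum medium; Also added: dexamethasone, 1.0 µM final; Technique: high-content fluorescence imaging after fixation; Times: 48 h induction, 1 h compound, 30 min dex at 37 °C; Read-out: per-cell GR-EGFP intensity, nucleus versus surrounding cytoplasmic ring, well-averaged.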
# bCat KO growth: beta-catenin-lacking colon tumor cell growth suppression | HCT116 beta-catenin knockout viability, CellTiter-Glo, 60 h; stronger effect = lower value | viability, % at 10 µM | 140,000 compounds, 1.5% hits | AID 818;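 active means viability at or under a set limit, the compound median less 4 SD, cut at about 6% in these data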;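 further: 0% = Hyamine 1622 control at 20 µM and 100% = untreated cell control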
# Autophagy mod: modulators of autophagy; calls only at 10 µM (by protocol); AID 463193; MEF GFP-LC3 puncta imaging; test concentration mostly 10 µM; 190,000 compounds, 0.98% hits;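 active means percentage of spot-positive cells more than 3 SD above its plate mean, without a fluorescence outlier flag or 80% toxicity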;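 further: spot-positive cell cutoff set from DMSO-treated cells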
# Lmaj promast: Leishmania major promastigote growth inhibition | 200,000 compounds, 9% hits | Leishmania major promastigotes, resazurin fluorescence viability | inhibition, % at 10 µM; in the data active means inhibition above about 50%;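 further: promastigotes grown with compound for 44 hours at 28 °C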
# * = called active by the depositor; i = inactive; · = no result shown; + = active, no number.
SMILES,PTEN del growth,Dynein transport,bCat KO growth,Autophagy mod,Lmaj promast
CCNc1nc(NC(C)C)nc(SCCOc2ccc(C)cc2)n1,84.9,1.9,78.1,i,49.9
Cc1ccc(OCC(O)Cn2c(=N)n(CCN3CCOCC3)c3ccccc32)cc1 (stereo not drawn),61.6,-0.504,58.8,i,4.8
COc1cc2c(cc1NS(=O)(=O)N1CCCCC1)oc1ccccc12,70.6,-0.341,73.7,i,96.3*
COCCSc1ccccc1C(=O)N1CCN(c2ccccc2OC)CC1,·,-0.398,·,i,-2.2
COCCN(C(=O)CSc1nncn1-c1ccccc1)c1c(N)n(Cc2ccccc2)c(=O)[nH]c1=O,100.0,0.126,95.5,i,53.5*
Cc1cnc(C(=O)Nc2ccccc2F)cn1,105.3,0.00923,89.2,i,-3.7
CC1CN(C2CCN(C(=O)c3cccc(Cl)c3)CC2)CC(C)O1 (stereo not drawn),100.4,0.801,100.7,i,91.0*
C(#Cc1ccccc1)C[N+]1(CC#Cc2ccccc2)CCCC1,68.7,0.144,76.7,i,100.1*
CCOC(=O)CN(C(=O)CSc1nnc(COc2ccc(OC)cc2)n1CC)c1ccccc1,·,0.917,·,·,·
O=C(NCc1nc2ccccc2[nH]1)C1=C[C@@H](c2ccc(Br)cc2)C[C@@H](OCc2ccc(CO)cc2)O1,·,0.782,·,i,78.0*
O=c1[nH]c(/C=C2\C=Nc3ccccc32)c(O)n1Cc1ccccc1F,·,-1.31,·,+,19.1
O=C(/C=C/c1ccccc1)c1ccccn1,3.9,-3.79*,5.7*,i,23.8
COc1ccc(C(=O)C(OC(=O)c2ccccc2)c2ccccc2)cc1 (stereo not drawn),89.7,1.36,80.2,i,2.7
O=C(C1CCC(Cn2c(=S)[nH]c3ccccc3c2=O)CC1)N1CCN(c2ccccn2)CC1 (stereo not drawn),·,1.12,·,i,99.4*
O=C(Oc1cccc2cccnc12)c1ccc2c(c1)OCCO2,2.5*,-1.23,4.8*,i,29.8
COCCNc1cc(C)nc2c3c(C)cc(C)nc3nn12,88.8,-1.04,77.2,i,7.7
COc1cc(/C=C/C(=O)O)cc(S(=O)(=O)NCCCC(=O)O)c1OC,·,-0.357,·,i,-5.8
O=C(c1nc2ncccn2n1)N1CCc2ccccc2C1,92.4,-0.0758,82.4,i,90.8*
CCOc1cc(C(=O)N2CCN(C/C=C/c3ccccc3)CC2)cc(OCC)c1OCC,70.4,3.09,66.7,i,65.9*
CC(Oc1ccc(Cl)cc1Cl)C(=O)Nc1ccc(N2CCN(C)CC2)cc1 (stereo not drawn),41.7,0.257,51.1,+,100.3*
COc1n[nH]c(C(=O)Nc2cc(Cl)ccc2Cl)c1[N+](=O)[O-],·,-0.17,·,i,88.7*
O=C1N(Cc2cccc(Cl)c2)C[C@@H]2C[C@@H](c3c[nH]c4ccccc34)N3CCC[C@@]123,·,-0.384,·,i,4.4
CCN(c1ccc(NC(=O)COC(=O)c2ccc(S(=O)(=O)N3CCCC3)cc2)cc1)C(C)C,96.2,-1.14,91.3,i,-4.1
COc1ccc(Nc2nc(NCc3ccco3)nc(N/N=C/c3ccc(O)cc3)n2)cc1,76.3,-0.434,70.3,i,8.7
COc1ccc(N(C)C(=O)c2oc(=O)c3ccccc3c2-c2ccccc2)c(OC)c1,·,-0.953,·,·,·
SMILES,PTEN del growth,Dynein transport,bCat KO growth,Autophagy mod,Lmaj promast
CC(=O)Nc1ccc(Nc2cc(C)nc3c(-c4ccc(Cl)cc4)cnn23)cc1,27.2,0.187,50.1,i,79.1*
Cc1csc(NC(=O)c2cc[n+]([O-])cc2)n1,·,1.01,·,i,-1.0
CCCCn1c(=N)n(CC(O)COc2cccc(C)c2)c2ccccc21 (stereo not drawn),1.5*,-0.347,1.7*,i,100.4*
O=C(Nc1ccc(Cl)cc1)N1CCCC1,113.7,-0.877,100.5,i,96.0*
COc1cc(CC(=O)Nc2cc(S(C)(=O)=O)ccc2Cl)cc(OC)c1OC,·,-1.45,·,i,-7.0
C=CCn1c(=NC(=O)CN2C(=O)CCC2=O)sc2cc(S(N)(=O)=O)ccc21,90.7,-0.117,88.9,i,-6.2
Cc1c(C(=O)Nc2cccc(Cl)c2)c2ccccn2c1CCc1ccncc1,30.8,-0.346,45.1,+,74.9*
O=S(=O)(NC1CCCC1)c1ccc(S(=O)(=O)N2CCCN(Cc3ccccc3)C2)cc1,71.4,-0.913,70.0,i,83.7*
O=C(Nc1cccc(C(F)(F)F)c1)C(Sc1ncnc2ccccc12)c1ccccc1 (stereo not drawn),62.0,-1.16,65.0,i,27.0
CCCn1c(C)cc(/C=C(\C#N)C(=O)OCC(=O)Nc2cccc(OC)c2)c1C,89.8,0.387,100.5,i,61.5*
C/C(=N\NC(=O)c1cc(-c2ccncc2)nc2ccccc12)c1ccc(OC(F)F)cc1,·,-0.648,·,i,89.0*
CN(Cc1ccccc1)c1ccc([N+](=O)[O-])cc1C(=O)O,·,-1.13,·,i,-1.9
CCOc1ccc2c(c1)C(C)=CC(C)(C)N2C(=O)Nc1ccccc1,81.9,-2.93,89.4,i,50.5*
O=S(=O)(NCc1cn2ccccc2n1)c1cccs1,·,0.6,·,·,·
O=S(=O)(c1ccc(Br)cc1)c1cnc2ccccc2n1,·,-0.813,·,i,84.4*
COc1ccc(-c2ccc(C#N)c(SCC(=O)Nc3sc4c(c3C#N)CCC4)n2)cc1OC,62.2,-0.0782,49.0,+,-7.7
COc1ccc(Nc2nnc(-c3ccc(C)cc3)c3ccccc23)cc1C(=O)N1CCCCC1,45.2,0.924,65.6,i,65.7*
Cc1cccc[n+]1CCCCCCCCCC[n+]1ccccc1C,·,-0.917,·,i,-2.6
CCOC(=O)C1CCCN(C(=O)c2sc3nc(-c4ccc(OC)cc4)cn3c2C)C1 (stereo not drawn),83.8,-0.387,92.0,i,99.8*
Cc1cc(N/N=C/c2ccc(F)cc2)nc(NCc2ccccc2)n1,·,1.95,·,·,·
COc1ccc2c(c1)c(CC(=O)OCC(=O)O)c(C)n2C(=O)c1ccc(Cl)cc1,·,2.46,·,+,-2.6
CN1CCN(Cc2c(O)ccc3c(-c4ccccc4)cc(=O)oc23)CC1,105.2,-0.547,101.2,i,80.5*
CC(=O)c1sc(N/N=C\c2ccccc2O)nc1C,·,-0.817,·,i,4.7
O=S(=O)(NCc1ccccc1)c1cccc2cccnc12,81.2,-0.417,96.2,i,63.7*
O=C(NCC1COc2ccccc2O1)c1ccc(NC(=O)c2ccco2)cc1 (stereo not drawn),104.2,3.15,98.7,i,55.1*
COc1ccc(N2CCN(C(=O)Cn3c(=O)[nH]c4ccsc4c3=O)CC2)cc1,97.0,2.57,93.9,i,23.0
